Assay [1] has as its target T1, Muscarinic acetylcholine receptor M1 (Homo sapiens, UniProt P11229).
T1 sequence (P11229 whole entry): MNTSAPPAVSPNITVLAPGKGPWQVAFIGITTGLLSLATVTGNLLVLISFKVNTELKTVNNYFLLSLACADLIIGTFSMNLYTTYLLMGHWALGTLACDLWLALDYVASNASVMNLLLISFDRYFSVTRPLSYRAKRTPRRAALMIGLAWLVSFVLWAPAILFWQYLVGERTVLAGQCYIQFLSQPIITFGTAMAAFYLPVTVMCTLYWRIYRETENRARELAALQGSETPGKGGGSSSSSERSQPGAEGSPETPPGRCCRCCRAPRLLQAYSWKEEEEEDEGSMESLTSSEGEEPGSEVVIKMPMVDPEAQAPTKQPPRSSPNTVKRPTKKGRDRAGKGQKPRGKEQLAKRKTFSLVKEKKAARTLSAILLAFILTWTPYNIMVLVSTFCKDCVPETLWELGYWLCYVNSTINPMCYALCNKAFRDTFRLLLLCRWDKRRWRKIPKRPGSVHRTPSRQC
In words: Displacement of [3H]NMS from human recombinant muscarinic receptor M1 expressed in CHO-K1 cell membranes incubated for 2 hrs by scintillation counting method. The gist of the method:
(§1)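 Membranes from CHO-K1 cells stably expressing each human subtype, homogenised in 25 mM sodium phosphate, 5 mM MgCl2, pH 7.4. About 25–70 μg/mL protein incubated with 0.2 nM [3H]NMS and test compound for 2 h at r.t. Nonspecific binding defined with 10 μM atropine. Filtration, then counting. Four-parameter logistic fit gave IC50, converted to Ki. Mean ± S.E.M. of ≥3 experiments in duplicate.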
(Displacement assays read how much labelled ligand stays bound in the presence of the test substance.)

The target of assay [2] is T2, Muscarinic acetylcholine receptor M2 (Homo sapiens, UniProt P08172).
T2 sequence (P08172 whole entry): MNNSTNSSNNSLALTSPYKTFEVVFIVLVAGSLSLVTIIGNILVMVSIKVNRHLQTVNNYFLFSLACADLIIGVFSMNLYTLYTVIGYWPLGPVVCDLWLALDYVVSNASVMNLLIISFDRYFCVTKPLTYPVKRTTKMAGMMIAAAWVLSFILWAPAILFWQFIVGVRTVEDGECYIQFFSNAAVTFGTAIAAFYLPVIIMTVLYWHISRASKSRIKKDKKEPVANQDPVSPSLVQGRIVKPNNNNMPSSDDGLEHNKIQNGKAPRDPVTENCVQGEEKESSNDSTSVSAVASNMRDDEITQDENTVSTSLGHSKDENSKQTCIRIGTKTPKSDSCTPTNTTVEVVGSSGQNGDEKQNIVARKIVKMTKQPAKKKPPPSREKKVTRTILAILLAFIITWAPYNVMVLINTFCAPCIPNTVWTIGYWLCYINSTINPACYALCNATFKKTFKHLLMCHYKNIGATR
The assay can be described thus: Displacement of [3H]NMS from human recombinant muscarinic receptor M2 expressed in CHO-K1 cell membranes incubated for 2 hrs by scintillation counting method. Put shortly: as §1

Assay [3] addresses Muscarinic acetylcholine receptor M3 (Homo sapiens, UniProt P20309). The assay can be described thus: Displacement of [3H]NMS from human recombinant muscarinic receptor M3 expressed in CHO-K1 cell membranes incubated for 2 hrs by scintillation counting method. The gist of the method:
as §1

Assay [4] concerns the target T3, Muscarinic acetylcholine receptor M4 (Homo sapiens, UniProt P08173).
T3 sequence (P08173 whole entry): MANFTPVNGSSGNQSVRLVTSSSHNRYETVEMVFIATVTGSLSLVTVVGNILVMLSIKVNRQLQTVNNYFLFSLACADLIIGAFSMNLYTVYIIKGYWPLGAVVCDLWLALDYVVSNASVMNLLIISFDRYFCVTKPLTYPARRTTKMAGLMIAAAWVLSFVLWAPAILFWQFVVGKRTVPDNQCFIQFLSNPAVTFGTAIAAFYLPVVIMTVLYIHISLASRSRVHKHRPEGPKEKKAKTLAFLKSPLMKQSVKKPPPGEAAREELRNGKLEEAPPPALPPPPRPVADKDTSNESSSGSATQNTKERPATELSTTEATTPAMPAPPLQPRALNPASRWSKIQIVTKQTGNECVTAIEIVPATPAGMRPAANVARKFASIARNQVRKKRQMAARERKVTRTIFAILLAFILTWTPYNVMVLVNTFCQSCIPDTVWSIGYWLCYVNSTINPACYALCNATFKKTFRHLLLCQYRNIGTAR
The assay can be described thus: Displacement of [3H]NMS from human recombinant muscarinic receptor M4 expressed in CHO-K1 cell membranes incubated for 2 hrs by scintillation counting method. Put shortly: (§2)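 CHO-K1 membranes stably expressing hM4 or hM5, at about 25–70 μg/mL protein, in 25 mM sodium phosphate with 5 mM MgCl2, pH 7.4. Competition with 0.2 nM [3H]NMS for 2 h at r.t.; nonspecific binding defined with 10 μM atropine. Filtration, then scintillation counting. IC50 from four-parameter logistic fit, converted to Ki. Mean ± S.E.M. of ≥3 experiments, each in duplicate.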

Assay [5] concerns the target T4, Muscarinic acetylcholine receptor M5 (Homo sapiens, UniProt P08912).
T4 sequence (P08912 whole entry): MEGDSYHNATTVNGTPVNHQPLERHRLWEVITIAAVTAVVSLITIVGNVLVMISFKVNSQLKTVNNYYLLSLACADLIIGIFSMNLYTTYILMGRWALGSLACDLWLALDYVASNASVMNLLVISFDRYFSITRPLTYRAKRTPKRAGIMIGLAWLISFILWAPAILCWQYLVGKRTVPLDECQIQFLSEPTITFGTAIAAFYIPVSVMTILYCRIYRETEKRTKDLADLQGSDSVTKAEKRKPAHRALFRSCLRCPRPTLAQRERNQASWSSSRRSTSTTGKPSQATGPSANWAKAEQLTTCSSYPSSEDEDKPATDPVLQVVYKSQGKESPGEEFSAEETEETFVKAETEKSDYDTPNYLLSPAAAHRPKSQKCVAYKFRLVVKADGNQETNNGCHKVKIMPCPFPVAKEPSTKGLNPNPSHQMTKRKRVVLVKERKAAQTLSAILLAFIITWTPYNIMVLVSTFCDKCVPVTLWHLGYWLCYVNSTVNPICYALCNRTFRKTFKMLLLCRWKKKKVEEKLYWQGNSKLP
In words: Displacement of [3H]NMS from human recombinant muscarinic receptor M5 expressed in CHO-K1 cell membranes incubated for 2 hrs by scintillation counting method. Put shortly: as §2

Assay [6] has as its target T5, Muscarinic acetylcholine receptor (Mus musculus) (UniProt Q920H4+Q9ERZ4+P12657+P32211+Q9ERZ3). The assay can be described thus: Activity at muscarinic receptor in BALB/c mouse MSC assessed as reduction in cell viability at 10^-4M incubated for 24 hrs by Cell-titer 96 aqueous one solution reagent based assay. In kind it is […]. Put shortly:
(§3)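 Bone-marrow MSCs from mouse, cultured for 2 weeks, then seeded at 5,000 cells/well in DMEM with 10% heat-inactivated FCS. Exposed to compound at 10–4 to 10–10 M for 24 h, with vehicle (DMSO) and untreated controls. Viability read by MTS reagent (2 h, 5% CO2) as absorbance at 490 nm. Mean ± SEM of four independent experiments.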

The target in assay [7] is T5, Muscarinic acetylcholine receptor (Mus musculus). In words: Activity at muscarinic receptor in BALB/c mouse MSC assessed as increase in cell viability at 10^-10M incubated for 24 hrs by Cell-titer 96 aqueous one solution reagent based assay. In kind it is […]. Put shortly:
as §3

For assay [8] the target is unchanged. The settings on record: BALB/c, 10^-10M.
For assay [9] the target is unchanged. The assay can be described thus: Antagonist activity at muscarinic receptor in BALB/c mouse MSC assessed as inhibition of carbachol-induced increase in cell viability at 10^-4 to 10^-10M incubated for 24 hrs by Cell-titer 96 aqueous one solution reagent based assay. In kind it is […]. Put shortly: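 Mouse bone-marrow MSCs kept as adherent cultures, with medium changes, for 2 weeks, then plated at 5,000 cells/well in DMEM with 10% HIFCS. Antagonist (10–4 to 10–10 M) given for 1 h, medium replaced, then carbachol 10–10 M for 24 h. Viability read by MTS, 2 h incubation, absorbance 490 nm. Controls were vehicle (DMSO) and untreated cells. Four independent experiments, mean ± SEM.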

Active and inactive are the calls of the source. The calls are words filed in the database; no cut-off is given here.

Sequence of Muscarinic acetylcholine receptor M3 (P20309 whole entry): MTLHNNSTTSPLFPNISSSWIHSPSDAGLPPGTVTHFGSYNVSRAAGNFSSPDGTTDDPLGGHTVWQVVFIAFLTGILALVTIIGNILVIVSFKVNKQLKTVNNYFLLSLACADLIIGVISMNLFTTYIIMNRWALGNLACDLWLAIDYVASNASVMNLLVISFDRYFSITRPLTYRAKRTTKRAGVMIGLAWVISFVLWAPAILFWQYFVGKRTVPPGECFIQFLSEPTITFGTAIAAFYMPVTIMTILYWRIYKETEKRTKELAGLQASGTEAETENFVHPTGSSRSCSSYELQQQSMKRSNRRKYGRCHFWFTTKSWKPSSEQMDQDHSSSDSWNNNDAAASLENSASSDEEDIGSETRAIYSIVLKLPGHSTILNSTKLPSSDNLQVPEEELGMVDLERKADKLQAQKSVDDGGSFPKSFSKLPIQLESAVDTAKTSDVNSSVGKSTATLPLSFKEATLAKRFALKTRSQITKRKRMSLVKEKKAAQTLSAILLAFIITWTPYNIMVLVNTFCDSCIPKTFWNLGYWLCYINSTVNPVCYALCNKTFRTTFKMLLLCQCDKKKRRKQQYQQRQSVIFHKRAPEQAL

As for `O=C(O[C@H]1C[C@H]2CC[C@@H](C1)[N+]21CCCC1)C(O)(c1ccccc1)c1ccccc1` [TROSPIUM CHLORIDE], the Ki (usually a measure of affinity in units of concentration, obtained from inhibition or displacement) was 3.47 nM in assay [1]; 1.15 nM in assay [2]; 1.02 nM in [3]; 1.45 nM in [4]; 6.03 nM in assay [5].

As to `CN1[C@@H]2CC[C@H]1C[C@@H](OC(=O)C(CO)c1ccccc1)C2` (stereo partly specified), the outcome in assay [6] and in [7] was Active. Besides, in [8], the inhibition entry is “Active”.

On to `C[N+](C)(C)C[C@@H]1COC[C@](c2ccccc2)(C2CCCCC2)O1` (relative stereo), for which the result in [6] and in [7] was Active. Also, the inhibition entry in assay [9] was “Active”.
